This is an account of results in ChEMBL document CHEMBL4229446, “Development of Novel Monoamine Oxidase-B (MAO-B) Inhibitors with Reduced Blood-Brain Barrier Permeability for the Potential Management of Noncentral Nervous System (CNS) Diseases” (J Med Chem, 2018).

As usually defined, the AUC(0-t) is the area under the concentration-time curve up to a stated or last time point. High values mean more exposure, low ones less exposure. A word on the Kp: it is the ratio of the level in a tissue or fluid to that in plasma or blood. Usually Cmax stands for the peak of the concentration-time curve. The Tmax is the time at which the peak concentration occurs. The term IC50 denotes the midpoint of a concentration-inhibition curve.

The nature of series [1]: AUClast in C57BL/6 mouse plasma at 24.5 mg/kg, po administered as single dose measured 24 hrs by UPLC-MS/MS analysis. The series is classed as ADME, organism-based. Also noted: dose 24.5 mg/kg, route oral, time 0 - last. In short, it runs like this:
(§1)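 15 animals dosed, 3 sacrificed at each of 1, 2, 4, 6 and 24 h. Plasma and brain homogenate were extracted and quantified by UPLC-MS/MS. Parameters came from noncompartmental analysis. Values above or below the limit of quantification, or undetected, were omitted. Kp = AUClast brain/plasma.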

The nature of series [2]: AUClast in C57BL/6 mouse brain at 24.5 mg/kg, po administered as single dose measured 24 hrs by UPLC-MS/MS analysis. The series is classed as ADME, organism-based. On the set-up: dose 24.5 mg/kg, route oral, time 0 - last. In a few lines:
as §1

Series [3] can be described thus: AUClast in C57BL/6 mouse brain at 24.5 mg/kg, iv administered as single dose measured 24 hrs by UPLC-MS/MS analysis. The series is classed as ADME, organism-based. Also noted: dose 24.5 mg/kg, route intravenous, time 0 - last. In a few lines:
(§2)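 21 animals dosed at 0 min, 3 sacrificed at each of 0, 5, 15, 30 min, 1, 4 and 24 h. Plasma was extracted by protein precipitation with phospholipid removal. Brain was weighed, bead-homogenised in 50 mM ammonium formate and extracted in acidified organic solvent. Quantified by UPLC-MS/MS (MRM). Brain ng/g taken as ng/mL. Parameters came from noncompartmental analysis. Kp = AUClast brain/plasma.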

Series [4] in a line: Apparent half-life of the terminal disposition phase in C57BL/6 mouse plasma at 24.5 mg/kg, iv administered as single dose measured 24 hrs by UPLC-MS/MS analysis. The series is classed as ADME, organism-based. Conditions: read-out: t1/2 lambda z (converted). In short, it runs like this: as §2
Series [5] can be described thus: Ratio of AUClast in brain to plasma in C57BL/6 mouse at 24.5 mg/kg, iv administered as single dose measured 24 hrs by UPLC-MS/MS analysis. The series is classed as ADME, organism-based. In short, it runs like this:
as §2

Series [6] is described as follows: Cmax in C57BL/6 mouse brain at 24.5 mg/kg, sc administered as single dose measured 24 hrs by UPLC-MS/MS analysis. The series is classed as ADME, organism-based. Also noted: dose 24.5 mg/kg, route subcutaneous. In short, it runs like this:
as §1

Series [7] in a line: Tmax in C57BL/6 mouse plasma at 24.5 mg/kg, sc administered as single dose measured 24 hrs by UPLC-MS/MS analysis. The series is classed as ADME, organism-based. In short, it runs like this:
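Plasma extracted by protein precipitation/phospholipid removal and measured by UPLC-MS/MS (MRM). Parameters by noncompartmental analysis, omitting values outside quantification limits or undetected.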

A short description of series [8]: Cmax in C57BL/6 mouse plasma at 24.5 mg/kg, po administered as single dose measured 24 hrs by UPLC-MS/MS analysis. The series is classed as ADME, organism-based. On the set-up: dose 24.5 mg/kg, route oral. In a few lines: as §1
Series [9] in a line: Cmax in C57BL/6 mouse plasma at 24.5 mg/kg, iv administered as single dose measured 24 hrs by UPLC-MS/MS analysis. On the set-up: dose 24.5 mg/kg, route intravenous. The series is classed as ADME, organism-based. In a few lines:
as §2

Series [10] is described as follows: AUClast in C57BL/6 mouse brain at 24.5 mg/kg, sc administered as single dose measured 24 hrs by UPLC-MS/MS analysis. The series is classed as ADME, organism-based. On the set-up: dose 24.5 mg/kg, time 0 - last, route subcutaneous. In short, it runs like this: as §1
In series [11] the target is T1, Amine oxidase [flavin-containing] B (Homo sapiens, UniProt P27338).
T1 sequence (P27338 whole entry): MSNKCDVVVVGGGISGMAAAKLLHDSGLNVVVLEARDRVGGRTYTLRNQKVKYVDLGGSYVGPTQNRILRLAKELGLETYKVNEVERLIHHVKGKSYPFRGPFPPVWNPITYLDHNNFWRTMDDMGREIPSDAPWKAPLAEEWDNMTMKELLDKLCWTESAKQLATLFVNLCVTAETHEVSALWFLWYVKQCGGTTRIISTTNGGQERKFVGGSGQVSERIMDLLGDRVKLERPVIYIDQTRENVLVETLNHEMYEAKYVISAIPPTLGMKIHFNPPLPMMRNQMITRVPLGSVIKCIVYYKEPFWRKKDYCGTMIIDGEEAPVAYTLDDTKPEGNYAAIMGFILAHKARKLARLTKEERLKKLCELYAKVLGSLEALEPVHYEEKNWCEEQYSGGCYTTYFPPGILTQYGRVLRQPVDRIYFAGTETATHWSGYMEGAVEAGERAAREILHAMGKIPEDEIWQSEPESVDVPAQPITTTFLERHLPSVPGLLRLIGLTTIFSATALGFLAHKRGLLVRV
Nature of the series: Inhibition of human recombinant MAO-B expressed in baculovirus infected BTI-TN-5B1-4 insect cells using benzylamine as substrate preincubated for 1 hr followed by substrate addition and measured after 30 mins by resazurin dye-based fluorescence assay. The series is classed as cell-based.

A short description of series [12]: Ratio of AUClast in brain to plasma in C57BL/6 mouse at 23.4 mg/kg, iv administered as single dose measured 24 hrs by UPLC-MS/MS analysis. The series is classed as ADME, organism-based. In short, it runs like this:
(§3)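 21 animals dosed at 0 min, 3 killed per time point (0, 5, 15, 30 min, 1, 4, 24 h). Plasma extracted by protein precipitation/phospholipid removal. Brain homogenized in 50 mM ammonium formate, then extracted in acidified organic solvent. Both quantified by UPLC-MS/MS (MRM), brain ng/g taken as ng/mL. Noncompartmental analysis. Kp = AUClast brain/plasma.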

A short description of series [13]: AUClast in C57BL/6 mouse brain at 23.4 mg/kg, sc administered as single dose measured 24 hrs by UPLC-MS/MS analysis. The series is classed as ADME, organism-based. On the set-up: dose 23.4 mg/kg, time 0 - last, route subcutaneous. In a few lines:
(§4)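 15 animals dosed, 3 killed at each of 1, 2, 4, 6 and 24 h. Plasma and brain homogenate (ammonium formate, acidified organic extraction) assayed by UPLC-MS/MS, brain ng/g taken as ng/mL. Noncompartmental parameters exclude values above/below quantification limit or undetected. Kp = AUClast brain/plasma.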

The nature of series [14]: Tmax in C57BL/6 mouse plasma at 23.4 mg/kg, iv administered as single dose measured 24 hrs by UPLC-MS/MS analysis. The series is classed as ADME, organism-based. In short, it runs like this: as §3
Series [15] is described as follows: AUClast in C57BL/6 mouse brain at 23.4 mg/kg, po administered as single dose measured 24 hrs by UPLC-MS/MS analysis. The series is classed as ADME, organism-based. On the set-up: dose 23.4 mg/kg, route oral, time 0 - last. In a few lines:
as §4

Series [16] can be described thus: Tmax in C57BL/6 mouse brain at 23.4 mg/kg, sc administered as single dose measured 24 hrs by UPLC-MS/MS analysis. The series is classed as ADME, organism-based. In short, it runs like this: as §4

As for `C[C@H](Cc1ccc(OCc2ccc(Br)c(Cl)c2)cc1)N(C)CC(=O)O`, the AUC(0-t) at 24 h was 104000 ng·h/mL in [1], 12600 ng·h/mL in series [2], 10700 ng·h/mL in series [3] and 12900 ng·h/mL in [10]. Moreover, in series [4], the half-life was 3.93 h. Moreover, the Kp at 24 h in series [5] is 0.11. The Cmax in series [6] worked out at 806 ng/mL; in series [8], 8530 ng/mL; in series [9], 16700 ng/mL. Also, the Tmax in [7] stood at 2 h.

Consider `CN(CC(=O)O)[C@H](CC#N)Cc1ccc(OCc2ccc(Cl)c(Cl)c2)cc1`, for which the half-maximal inhibitory concentration (IC50) in series [11] turned out to be 206 nM. Further, in series [12], the Kp at 24 h was 0.004. Besides, the AUC(0-t) at 24 h was 176 ng·h/mL in series [13] and 116 ng·h/mL in series [15]. In addition, the figures for the Tmax in series [14] and in series [16] were 5 min and 1 h, respectively.
